We go through eight compounds from PubChem BioAssay.

Active and inactive are the calls of the source.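 How the source made its calls, unless noted: active means inhibition of the reporter signal at or above 50%; inactive means inhibition below 50%.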

A short description of assay [1]: inhibitors of TNFa-induced NFkB p65 translocation, primary screen, imaging, HUVEC, MLSMR starter and 10KST1 sets (AID 438;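 active means inhibition above 20% together with a positive visual image hit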;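 further: compound added about 3h40 before a 20 min TNFalpha stimulation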;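 on inhibition: signal is the nuclear over cytoplasmic p65 intensity ratio per well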). Particulars: HUVEC TNFa-induced p65 nuclear translocation; cell count: measured here: nuclei count (cytotoxicity indicator), at 2.08 µM; inhibition: at 2 µM, stronger effect = higher value, 0% TNFa-plus-vehicle, 100% no-TNFa wells.
Assay [2] is described as follows: inhibitors of mutant huntingtin aggregation, primary screen, imaging, exon1htt(103Q)mCFP cells, high-content imaging (AID 483;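 active means visual image review flags a hit and inhibition of aggregation exceeds 20%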;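 further: compound exposure lasted 3 days before fixation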;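 on nuclei count: percent of the per-plate median nuclei count of sample wells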). Particulars: exon1htt(103Q)mCFP cell line, aggregate imaging, at 2 µM; inhibition of aggregation: stronger effect = higher value; nuclei count: measured here: cell count, toxicity.
Assay [3] is described as follows: inhibitors of E-selectin induction by TNFa, primary screen, imaging, HUVEC, immunofluorescence, MLSMR starter and 10KST1 sets (AID 487;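 active means visually confirmed hit in the image check and inhibition above 20%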;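 on inhibition: signal is fraction of cell area covered by stained E-selectin grains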;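 on nuclei count: 100% = median nuclei count of all wells on the same plate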). Particulars: HUVEC TNFalpha-induced E-selectin immunofluorescence imaging, at 2 µM; inhibition: stronger effect = higher value; nuclei count: measured here: cell number, toxicity.
Assay [4] concerns the target Voltage-gated potassium channel subunit beta-2 (Rattus norvegicus) (UniProt P62483). The experiment in a line: KvBeta enzyme negative modulators, primary screen, biochemical, NADPH fluorescence (AID 622;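 active means fluorescence slope higher than the sample average by over 3 SD, cut at about -0.22 in these data, passing the limit was not always enough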;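 further: slope of raw intensity against log time taken from 70 to 1610 s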). Particulars: recombinant KvBeta, 4-cyanobenzaldehyde reduction, at 10 µM, stronger effect = higher value.
Assay [5] shares this target. Briefly: KvBeta positive modulators, primary screen, biochemical, NADPH fluorescence (AID 623;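 active means NADPH fluorescence slope more negative than the mean of all samples by about 3 SD, 99.7% confidence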;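 further: fluorescence intensity change per second fitted from 20 to 320 s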). Particulars: Recombinant KvBeta, NADPH fluorescence decrease slope, 10 min; at 10 µM; stronger effect = lower value.
Assay [6] has as its target Muscarinic acetylcholine receptor M4 (Homo sapiens) (UniProt P08173). The experiment in a line: compounds altering M4/GIRK thallium flux, either direction, primary screen, M4 allosteric agonist project, cell-based, HEK293 M4/GIRK, BTC-AM (AID 625;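 active means fluorescence slope after compound addition differing from the mean of all tested samples at 99.7% confidence, mostly higher but some lower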;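 further: thallium influx through GIRK channels coupled to M4 in HEK293 cells with BTC-AM dye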). Particulars: at 10 µM, actives lie on both sides. Put shortly: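 Material – HEK293 cells with M4 receptor and GIRK channels · Buffer or medium – pH 7.3 thallium assay buffer · Doses – one dose, 10 µM final · Timing – cells overnight at 37 °C, BTC-AM loading 1 h, reads 2 min total · Measured by – kinetic fluorescence with BTC-AM dye · Controls – carbachol and DMSO controls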

Assay [7] is described as follows: inhibitors of Sendai virus-induced IRF3 signaling, primary screen, TLR/RLR signaling modifier project, cell-based, Sendai virus stimulus, luciferase, 10K MLSCN set (AID 602276;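 active means inhibition at or above 50% at 10 µM; inactive means inhibition below 50%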;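 further: firefly luciferase from ISG56 promoter only with Renilla not read in this screen; 0% = Sendai virus plus DMSO and 100% = medium plus DMSO without virus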). Particulars: HEK293 RL24 IRF3 luciferase reporter, at 10 µM, stronger effect = higher value. In general terms: A reporter such as luciferase makes a cellular process visible.
Assay [8] is described as follows: inhibitors of poly I:C-induced TLR3 signaling, primary screen, cell-based, poly I:C stimulus, luciferase, 10K MLSCN set (AID 602277). Particulars: HEK293-TLR3 RL24 IRF3 luciferase reporter, at 10 µM, stronger effect = higher value.

Chain of Muscarinic acetylcholine receptor M4 (Homo sapiens) (P08173 whole entry, looked up): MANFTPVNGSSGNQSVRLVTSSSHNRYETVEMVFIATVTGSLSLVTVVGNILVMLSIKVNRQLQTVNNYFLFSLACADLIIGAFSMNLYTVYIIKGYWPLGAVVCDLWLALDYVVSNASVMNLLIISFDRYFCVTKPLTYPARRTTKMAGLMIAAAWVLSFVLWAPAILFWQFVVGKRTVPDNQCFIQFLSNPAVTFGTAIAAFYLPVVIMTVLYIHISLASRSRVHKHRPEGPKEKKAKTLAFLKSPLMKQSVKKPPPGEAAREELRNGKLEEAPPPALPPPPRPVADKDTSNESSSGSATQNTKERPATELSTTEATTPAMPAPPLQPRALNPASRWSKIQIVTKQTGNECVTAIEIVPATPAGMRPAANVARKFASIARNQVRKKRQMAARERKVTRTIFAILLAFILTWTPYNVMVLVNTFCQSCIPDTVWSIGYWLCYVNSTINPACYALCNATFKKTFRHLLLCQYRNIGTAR
Chain of Voltage-gated potassium channel subunit beta-2 (Rattus norvegicus) (P62483 whole entry, looked up): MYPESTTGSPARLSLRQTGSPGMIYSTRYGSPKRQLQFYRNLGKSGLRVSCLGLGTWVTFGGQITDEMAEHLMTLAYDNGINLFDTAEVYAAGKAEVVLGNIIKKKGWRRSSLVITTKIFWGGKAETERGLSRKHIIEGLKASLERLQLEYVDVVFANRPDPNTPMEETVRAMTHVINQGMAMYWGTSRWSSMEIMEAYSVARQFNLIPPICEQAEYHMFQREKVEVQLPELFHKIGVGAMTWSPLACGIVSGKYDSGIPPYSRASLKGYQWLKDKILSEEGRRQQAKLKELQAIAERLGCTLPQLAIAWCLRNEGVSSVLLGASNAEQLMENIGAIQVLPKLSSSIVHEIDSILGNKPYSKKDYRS

For orientation: inhibition means the drop in the measured response relative to a control, in per cent. As to `CCCCN(C)Cc1c(C)[nH]c2c(Cl)cccc2c1=O`, in assay [1], the cell count amounted to 326. In addition, the inhibition in assay [1] is -0.2% (inactive); in assay [3], -38.6% (inactive); in assay [7] it was 7.84% (inactive); in assay [8] it was 23.5% (inactive). In assay [2], the inhibition of aggregation was 0.9% (inactive). Also, the nuclei count was 92.1% in assay [2] and 92.3% in assay [3]. Moreover, the fluorescence slope is -0.434 (inactive) in assay [4] and 0.00844 (inactive) in assay [6]. In addition, the NADPH fluorescence slope in assay [5] is 3.3e-05 (inactive).

`Brc1ccc2[nH]ncc2c1`: the cell count in assay [1] was 364. The inhibition in assay [1] is 4.4% (inactive); in assay [3] it was 13.4% (inactive); in assay [7], 15.5% (inactive); in assay [8] it was 22.5% (inactive). Moreover, the inhibition of aggregation in assay [2] is 8.2% (inactive). Further, the nuclei count amounted to 91.4% in assay [2] and 77% in assay [3]. In addition, the results for the fluorescence slope in assay [4] and in assay [6] were -0.477 (inactive) and 0.00572 (inactive), respectively. In assay [5], the NADPH fluorescence slope was -3.1e-06 (inactive).

As for `C=CCNC(=O)CNS(=O)(=O)c1ccc(F)cc1`, the cell count in assay [1] was found to be 443. Also, the inhibition in assay [1] is -2.6% (inactive); in assay [3], 36.9% (inactive); in assay [7], 19.3% (inactive); in assay [8], 45.8% (inactive). In assay [2], the inhibition of aggregation is 11.8% (inactive). Besides, the results for the nuclei count in assay [2] and in assay [3] were 73.9% and 88%, respectively. Besides, the figures for the fluorescence slope in assay [4] and in assay [6] were -0.592 (inactive) and 0.00626 (inactive), respectively. Besides, the NADPH fluorescence slope in assay [5] is 1e-05 (inactive).

As to `CCOc1ccccc1NC(=O)CSc1c(C)n[nH]c1C`, the cell count in assay [1] was 333. Also, the inhibition is -2% (inactive) in assay [1], -17.1% (inactive) in assay [3], 1.91% (inactive) in assay [7] and 15.3% (inactive) in assay [8]. Further, in assay [2], the inhibition of aggregation is -21.4% (inactive). Also, the results for the nuclei count in assay [2] and in assay [3] were 120% and 113%, respectively. In addition, the fluorescence slope is -0.548 (inactive) in assay [4] and 0.00526 (inactive) in assay [6]. Besides, the NADPH fluorescence slope in assay [5] was -1.7e-05 (inactive).

Consider `COc1ccc(-c2cc(C(F)(F)F)nc(SCC(=O)NCc3ccco3)n2)cc1OC`, for which the cell count in assay [1] stood at 614. For the same compound, the inhibition in assay [1] was -9.9% (inactive); in assay [3], -20.4% (inactive); in assay [7], 24.6% (inactive); in assay [8] it was 23.2% (inactive). Also, in assay [2], the inhibition of aggregation is -5.9% (inactive). Also, the nuclei count was 94% in assay [2] and 103% in assay [3]. The fluorescence slope was -0.304 (inactive) in assay [4] and 0.00529 (inactive) in assay [6]. Besides, in assay [5], the NADPH fluorescence slope was -1.1e-05 (inactive).

In the case of `O=C(CN1C(=O)c2ccccc2C1=O)NCC1COc2ccccc2O1` (stereo not drawn), the cell count in assay [1] worked out at 403. For the same compound, the inhibition was -0.8% (inactive) in assay [1], 50.3% (inactive) in assay [3], -12.5% (inactive) in assay [7] and -10.2% (inactive) in assay [8]. The inhibition of aggregation in assay [2] was 12.6% (inactive). Further, the nuclei count is 101% in assay [2] and 75.3% in assay [3]. The values for the fluorescence slope in assay [4] and in assay [6] were -0.477 (inactive) and 0.00703 (inactive), respectively. Besides, in assay [5], the NADPH fluorescence slope is 9.2e-05 (inactive).

As to `COc1ccc(S(=O)(=O)NCc2ccco2)cc1-c1nnc2c3ccccc3c(C)nn12`, in assay [1], the cell count turned out to be 723. The inhibition in assay [1] was -2.2% (inactive); in assay [3], -77.8% (inactive); in assay [7] it was 12.3% (inactive); in assay [8] it was 11.8% (inactive). In assay [2], the inhibition of aggregation was -27% (inactive). Moreover, the values for the nuclei count in assay [2] and in assay [3] were 101% and 106%, respectively. The fluorescence slope in assay [4] was -0.444 (inactive); in assay [6], 0.00549 (inactive). Moreover, the NADPH fluorescence slope in assay [5] is -2.6e-05 (inactive).

For the compound `COc1cccc(-c2cc(C(=O)Nc3cc(C)n(Cc4ccc(Cl)cc4)n3)no2)c1`, in assay [1], the cell count came out at 498. Moreover, the inhibition in assay [1] is -5.7% (inactive); in assay [3], 38.9% (inactive); in assay [7], 18.7% (inactive); in assay [8], -60.3% (inactive). Further, in assay [2], the inhibition of aggregation was 10.2% (inactive). The nuclei count in assay [2] and in assay [3] was 100% in each case. In addition, the fluorescence slope in assay [4] was -0.211 (inactive); in assay [6], 0.0105 (inactive). Further, in assay [5], the NADPH fluorescence slope was -2.5e-05 (inactive).
